Results as given in article PMC6476629 (Bioorganic & medicinal chemistry, 2019).
Where two headings read alike, the source gives them in different places.

Key:
Type in all cases: binding, HIV-1
[1] = test system: 5'-32P labeled RRE SL-IIB; experiment: RNase footprinting; details: branched peptide 0-20 μM, concentration-dependent, upper stem region
In short: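 RRE SL-IIB dephosphorylated, then 5′-end labeled with [γ-32P]ATP and T4 polynucleotide kinase. Labeled RNA (10 nM) plus unlabeled SL-IIB (200 nM) refolded (95 °C 3 min, snap-cooled on ice). Incubated with peptide on ice 4 h in 10 mM Tris pH 7, 100 mM KCl, 10 mM MgCl2. RNase V1 0.002 Units, 10 min on ice; quenched. Run on 12% PAGE/7.5 M urea beside an alkaline hydrolysis ladder. Read by autoradiography.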

[2] = molecular target: 2-AP-labeled RRE SL-IIB RNA; details: for Kd: at least duplicate, ± SD
In short: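 2-AP-labelled RRE SL-IIB RNA (0.1 μM, refolded at 95 °C for 3 min and snap-cooled) with 10-fold excess unlabelled competitor (loop/bulge-deleted RRE RNA, RRE SL-IIB DNA or TAR RNA). Branched peptide titrated 0-20 μM in phosphate buffer (10 mM KPi, 100 mM KCl, 1 mM MgCl2, 20 mM NaCl, pH 7.0). Excitation 310 nm; fluorescence decrease at 372 nm. Kd from Hill-equation fit; at least duplicate, SD.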

234 nt NL4-3 RRE RNA = experiment: SHAPE-MaP footprinting; details: cutoff +/- 0.3

(DLL)2KLGBY [4B3]
protection from RNase V1 cleavage [1]: reduced cleavage at G53, C54, and C65 | Kd ([2]; RRE IIB in the presence of 10× RRE DNA): 1480 ± 30 nM | Kd ([2]; RRE IIB in the presence of 10× TAR RNA): 3520 ± 520 nM | loss of binding affinity ([2]; in the presence of No Bulge RRE RNA competitor): ~3 fold | loss of binding affinity ([2]; in the presence of RRE DNA competitor): ~3 fold | increase of Kd against RRE IIB ([2]; in the presence of TAR RNA competitor): approximately 10 fold | change in 1M7 reactivity (234 nt NL4-3 RRE RNA; 1:1 RNA:BP ratio): decreased reactivity was observed at nt 28 | change in 1M7 reactivity (234 nt NL4-3 RRE RNA; in the presence of 4B3, ratio not stated): nt 46, which forms non-canonical base pairing upon Rev,[12] exhibited increased reactivity
